# Published values collected from several papers.
# Lines come from different studies, so protocols differ.
# Matrix: plasma
SMILES,host,route,dose,notes,quantity,result
CCn1c(=O)c(-c2cc(NC(=O)Nc3ccccc3)c(F)cc2Br)cc2cnc(NC)cc21,beagle dog,oral,5 mg/kg,single dose,Cmax,544 ng/mL
CC(C)Oc1c(NC(=O)c2ccc(NC(=O)[C@H](CC(N)=O)NC(=O)c3ccc(NC(=O)c4ccc(C#N)cc4)cc3)cc2)ccc(C(=O)Nc2ccc(C(=O)O)cc2)c1O,male CD-1 mouse,intravenous,5 mg/kg,single dose,C0,2940 ng/mL
COc1cc2c3c(n(CCCN4CCOCC4)c(=O)c2cc1OC)-c1cc2c(cc1C3=O)OCO2,female beagle dog,intravenous,100 mg/m²,infusion,Cmax,547 ng/mL
C=CC(=O)Nc1cc(Nc2nccc(Nc3cc(Cl)c(F)cc3C(C)(C)O)n2)c(OC)cc1N1CC[C@@H](N(C)C)C1,beagle dog,intravenous,1 mg/kg,,clearance,30.9 mL/min/kg
C#Cc1cnc2nc(O)n(C(CC)CC)c2n1,male beagle dog,intravenous,1 mg/kg,,clearance,4.3 mL/min/kg
C=CC(=O)N1CC2CC(n3nc(-c4ccc(C(=O)Nc5ccccn5)cc4)c4c(N)ncnc43)CC2C1 (centres unmarked),male Wistar rat,oral,30 mg/kg,,Tmax,2 h
COc1ccnc(CNC(=O)c2cn(Cc3ccc(Cn4ccccc4=O)cc3)nc2C(F)(F)F)c1F,male beagle dog,oral,1 mg/kg,,Cmax,200 ng/mL
CCc1cc(OC)c2nccc(N3CCc4c(cc(Cn5ccnc5)cc4-c4cn(C)nc4C(F)(F)F)C3=O)c2c1,male CD-1 mouse,intravenous,3 mg/kg,,C0,4310 ng/mL
COc1ccc(C(O)COc2ccc(-c3csc(-c4ccc(OCC(O)c5ccc(OC)c(OC)c5)cc4)n3)cc2)cc1OC (centres unmarked),C57BL/6 mouse,intravenous,3 mg/kg,,C0,5280 ng/mL
Cc1ccc2cncc(N3CCc4c(cc(Cn5ccnc5)cc4-c4cn(C)nc4C(F)(F)F)C3=O)c2c1,male CD-1 mouse,intravenous,3 mg/kg,,C0,5480 ng/mL
COc1ccc2nc(-c3ccccn3)c(N(C)c3ccc(F)cc3)n2c1,male CD-1 mouse,oral,50 mg/kg,fasted,CL/F,917 mL/min/kg
CC[C@@H]1CN(C(=O)NCC(F)(F)F)C[C@@H]1c1cnc2cnc3[nH]ccc3n12,beagle dog,oral,1 mg/kg,single dose,CL/F,29.3 mL/min/kg
CNC(=O)c1cc(OC)cc2c(N3CCc4c(cc(Cn5ccnc5)cc4-c4cn(C)nc4C(F)(F)F)C3=O)ccnc12,male CD-1 mouse,intravenous,3 mg/kg,,C0,8370 ng/mL
COc1ccc2c(c1OCc1ccccc1)C[C@@H](C(=O)O)N(C(=O)C(c1ccccc1)c1ccccc1)C2,male beagle dog,oral,3 mg/kg,,Cmax,2710 ng/mL
CCc1cc(C(=O)NC)c2nccc(N3CCc4c(cc(Cn5ccnc5)cc4-c4cn(C)nc4C(F)(F)F)C3=O)c2c1,male Sprague-Dawley rat,oral,100 mg/kg,single dose,Tmax,1.3 h
CC(C)(C)c1ccc(O)c(CN(Cc2cc(C(C)(C)C)ccc2O)C2CCC(NC(N)=O)CC2)c1 (centres unmarked),male C57BL/6 mouse,intraperitoneal,5 mg/kg,single dose,clearance,15.7 mL/min/kg
Cc1nn2c(-c3c(C)nn(C)c3-c3ccc(C(F)(F)F)cc3)nc(CO)c2c(=O)[nH]1,male beagle dog,intravenous,1 mg/kg,,clearance,1.3 mL/min/kg
